ChEMBL document CHEMBL1132183 (J Med Chem, 1999)

How the values were obtained:
[1] = biological target: T1, Alpha-1A adrenergic receptor (Rattus norvegicus) (UniProt P43140); test: Eudisimic ratio(ER) is the antilog of the defference between the pKb and pD2 values against Alpha-1A adrenergic receptor
T1 sequence (whole entry): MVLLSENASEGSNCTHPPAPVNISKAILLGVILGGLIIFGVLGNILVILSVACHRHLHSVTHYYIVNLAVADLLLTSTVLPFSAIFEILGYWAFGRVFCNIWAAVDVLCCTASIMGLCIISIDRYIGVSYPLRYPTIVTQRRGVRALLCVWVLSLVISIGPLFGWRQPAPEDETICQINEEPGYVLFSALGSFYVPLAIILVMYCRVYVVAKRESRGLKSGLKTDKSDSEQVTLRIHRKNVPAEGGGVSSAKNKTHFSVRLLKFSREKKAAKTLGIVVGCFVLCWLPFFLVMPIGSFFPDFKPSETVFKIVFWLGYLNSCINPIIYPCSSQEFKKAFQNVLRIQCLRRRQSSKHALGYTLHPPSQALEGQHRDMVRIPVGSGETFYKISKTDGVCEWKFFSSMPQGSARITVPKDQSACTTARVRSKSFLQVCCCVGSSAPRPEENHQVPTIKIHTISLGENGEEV
Summary of the method: (§1)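 Eudismic ratio is the antilog of the difference between the pKb (functional α1 tissue assays) or pD2 (5-HT1A [35S]GTPγS stimulation) of the eutomer and that of its distomer.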

[2] = biological target: T2, Alpha-1D adrenergic receptor (Rattus norvegicus) (UniProt P23944); test: Eudisimic ratio(ER) is the antilog of the defference between the pKb and pD2 values against alpha-1D-adrenoceptor subtype; assay type: functional; summary of the method: as §1
T2 sequence (whole entry): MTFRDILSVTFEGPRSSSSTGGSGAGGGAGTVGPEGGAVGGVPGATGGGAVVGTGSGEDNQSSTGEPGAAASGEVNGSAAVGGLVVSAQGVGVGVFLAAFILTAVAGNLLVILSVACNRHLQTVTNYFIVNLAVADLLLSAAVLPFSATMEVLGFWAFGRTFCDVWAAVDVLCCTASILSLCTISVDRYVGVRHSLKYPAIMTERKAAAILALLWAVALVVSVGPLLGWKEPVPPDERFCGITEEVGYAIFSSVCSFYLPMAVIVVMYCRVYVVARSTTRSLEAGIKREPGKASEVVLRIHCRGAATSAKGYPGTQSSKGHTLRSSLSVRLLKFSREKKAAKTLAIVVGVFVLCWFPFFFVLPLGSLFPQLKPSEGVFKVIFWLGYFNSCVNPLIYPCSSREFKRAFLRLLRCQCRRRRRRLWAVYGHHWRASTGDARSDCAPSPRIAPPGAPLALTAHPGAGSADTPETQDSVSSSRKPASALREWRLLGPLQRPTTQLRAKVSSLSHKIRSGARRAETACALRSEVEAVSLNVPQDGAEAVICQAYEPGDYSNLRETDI

[3] = biological target: T3, 5-hydroxytryptamine receptor 1A (Homo sapiens) (UniProt P08908); test: Eudisimic ratio(ER) is the antilog of the defference between the pKb and pD2 values against 5-hydroxytryptamine 1A receptor; assay type: functional; summary of the method: as §1
T3 sequence (whole entry): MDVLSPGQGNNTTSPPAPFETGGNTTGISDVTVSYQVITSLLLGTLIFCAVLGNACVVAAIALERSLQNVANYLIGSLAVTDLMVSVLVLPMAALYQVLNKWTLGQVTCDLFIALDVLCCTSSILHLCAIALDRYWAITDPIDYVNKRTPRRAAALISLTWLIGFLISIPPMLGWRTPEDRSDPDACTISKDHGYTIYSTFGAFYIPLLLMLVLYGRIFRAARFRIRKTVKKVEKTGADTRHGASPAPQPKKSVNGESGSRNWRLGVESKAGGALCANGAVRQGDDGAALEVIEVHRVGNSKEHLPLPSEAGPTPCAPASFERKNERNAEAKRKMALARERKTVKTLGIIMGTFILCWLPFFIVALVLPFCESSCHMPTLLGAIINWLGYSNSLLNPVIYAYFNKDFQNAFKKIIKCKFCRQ

[4] = biological target: T4, Alpha-1D adrenergic receptor (Homo sapiens, UniProt P25100); test: Ability to displace [3H]prazosin from human cloned Alpha-1D adrenergic receptor
T4 sequence (P25100 whole entry): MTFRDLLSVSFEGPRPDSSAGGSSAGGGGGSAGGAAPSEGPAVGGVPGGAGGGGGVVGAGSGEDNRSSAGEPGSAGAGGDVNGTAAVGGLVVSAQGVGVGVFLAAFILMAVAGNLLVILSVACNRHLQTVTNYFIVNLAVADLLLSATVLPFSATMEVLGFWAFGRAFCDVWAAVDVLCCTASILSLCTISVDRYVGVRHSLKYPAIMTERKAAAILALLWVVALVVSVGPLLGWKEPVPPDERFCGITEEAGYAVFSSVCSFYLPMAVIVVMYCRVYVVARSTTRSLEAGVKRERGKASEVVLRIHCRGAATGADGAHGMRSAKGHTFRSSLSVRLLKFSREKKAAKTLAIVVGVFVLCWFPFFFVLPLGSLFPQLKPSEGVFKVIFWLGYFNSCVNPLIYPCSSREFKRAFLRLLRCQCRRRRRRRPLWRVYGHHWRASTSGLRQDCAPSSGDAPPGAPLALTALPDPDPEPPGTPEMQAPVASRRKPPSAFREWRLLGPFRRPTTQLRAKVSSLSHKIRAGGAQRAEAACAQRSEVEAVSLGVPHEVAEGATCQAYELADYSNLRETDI
Summary of the method: (§2)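 Competition binding at cloned human α1 subtypes stably expressed in CHO cells: membranes (30 μg protein) incubated 30 min at 25 °C in 50 mM Tris-HCl pH 7.4 with 0.1–0.4 nM [3H]prazosin and competitor (1 pM–10 μM). Nonspecific binding with 10 μM phentolamine; filtration and scintillation counting. Ki by Cheng–Prusoff; 2–3 experiments in triplicate.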

[5] = biological target: T5, Alpha-1B adrenergic receptor (Homo sapiens, UniProt P35368); test: Ability to displace [3H]prazosin from human cloned Alpha-1B adrenergic receptor; summary of the method: as §2
T5 sequence (P35368 whole entry): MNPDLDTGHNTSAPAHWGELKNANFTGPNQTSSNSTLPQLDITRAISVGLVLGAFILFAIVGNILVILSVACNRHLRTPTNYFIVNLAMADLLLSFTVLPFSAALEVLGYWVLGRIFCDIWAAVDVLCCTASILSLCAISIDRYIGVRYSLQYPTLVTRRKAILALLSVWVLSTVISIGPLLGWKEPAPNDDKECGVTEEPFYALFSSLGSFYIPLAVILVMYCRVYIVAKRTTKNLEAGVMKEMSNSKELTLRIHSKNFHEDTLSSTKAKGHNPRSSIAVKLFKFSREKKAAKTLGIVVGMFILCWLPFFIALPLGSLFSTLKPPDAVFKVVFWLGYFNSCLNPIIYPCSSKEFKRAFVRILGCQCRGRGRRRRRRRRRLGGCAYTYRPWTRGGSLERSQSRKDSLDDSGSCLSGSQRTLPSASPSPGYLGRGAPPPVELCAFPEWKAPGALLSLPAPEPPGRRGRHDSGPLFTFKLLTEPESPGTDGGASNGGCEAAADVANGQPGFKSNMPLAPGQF

[6] = biological target: T3, 5-hydroxytryptamine receptor 1A (Homo sapiens); test: Eudisimic ratio(ER) is the antilog of the difference between the pKb and pD2 values against 5-hydroxytryptamine 1A receptor; assay type: functional; summary of the method: as §1
[7] = biological target: T2, Alpha-1D adrenergic receptor (Rattus norvegicus); test: Eudisimic ratio(ER) is the antilog of the defference between the pKb and pD2 values against Alpha-1D adrenergic receptor subtype; assay type: functional; summary of the method: as §1

Row | SMILES | ER [1] | ER [2] | ER [3] | Ki [4] [nM] | Ki [5] [nM] | ER [6] | ER [7]
1 | O[C@@H]1[C@H](NC[C@H]2COc3ccccc3O2)CC[C@H]1Oc1ccccc1 | > 35 | 33 | 123 | 7.94 | 46.8 | – | –
2 | O[C@H]1[C@@H](NC[C@H]2COc3ccccc3O2)CC[C@@H]1Oc1ccccc1 | – | – | – | – | – | 27 | 7
